Assay results gathered from unrelated publications.
Compare with care: the assays were run in different laboratories.
Cell line: NCI-H522
Effect on: cell growth or viability

Cc1n(Cc2ccc3ccccc3n2)cc[n+]1Cc1ccc2ccccc2c1  TGI (SRB): 1.46 µM
COc1ccc(C2=Nn3c(NN=C4C(=O)Nc5ccc(OC)cc54)nnc3SC2)cc1  inhibition (SRB; 10 µM): 25%
CCCc1n(Cc2ccc3ccccc3n2)cc[n+]1Cc1ccc2ccccc2c1  TGI (SRB): 1.13 µM
COc1ccc(C2=Nn3c(NN=C4C(=O)Nc5ccc(Cl)cc54)nnc3SC2)cc1  inhibition (SRB; 10 µM): 34%
COc1ccc(C(=O)/C=C/c2ccccc2Br)cc1S(N)(=O)=O  GI50 (SRB; 48 h): 1.8 µM
O=C1NC(=NCc2cccs2)S/C1=C\c1ccc2ncccc2c1  IC50: > 10 µM
c1ccc(-c2n(Cc3ccc4ccccc4c3)cc[n+]2Cc2ccc3ccccc3c2)cc1  TGI (SRB): 2.58 µM
COc1ccc(C(=O)/C=C/c2cccnc2)cc1S(N)(=O)=O  inhibition (SRB; 10 µM): 168%
COc1cc(-c2ccc(-c3ccc(C(=N)N)nc3)s2)cc(OC)c1OC  GI50 (SRB): 1.8 µM
COc1ccccc1/C=C/C(=O)c1ccc(OC)c(S(N)(=O)=O)c1  inhibition (SRB; 10 µM): 110%
S=C([S][Au-][P+](CCCCCC[P+]([Au-][S]C(=S)n1cccn1)(c1ccccc1)c1ccccc1)(c1ccccc1)c1ccccc1)n1cccn1  GI50 (SRB): 1.62 µM
c1ccc2cc(Cn3cc[n+](Cc4ccc5ccccc5c4)c3)ccc2c1  TGI (SRB): 3.11 µM
COc1ccc(C(=O)/C=C/c2cccc3ccccc23)cc1S(N)(=O)=O  GI50 (SRB; 48 h): 1.6 µM
